Reference: ChEMBL document CHEMBL1123989, “Effects of addition of a 2-methyl group to ethyl nipecotates (beta-meperidines) on receptor affinities and opiate agonist/antagonist activities” (J Med Chem, 1988)
Activity calls are given as the source filed them.

Tests used:
Mus musculus [1] = experiment: Antagonistic activity to show narcotic effect induced by subcutaneous administration of 21.08 umol/kg of morphine in mouse tail-flick test; assay type: functional
Method in brief: (§1)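 Male Swiss-Webster mice. Tail-flick latency read at 10, 20, 30, 45 and 60 min. % antagonism = 100 − (% agonism with morphine)/0.80, taken at peak effect. AD50 with 95% CL by Litchfield–Wilcoxon from the log-dose plot.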

Mus musculus [2] = experiment: Effective dose to show narcotic analgesic activity was evaluated in mouse tail-flick test when administered subcutaneously; assay type: functional; conditions: sc
Method in brief: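 Male Swiss-Webster mice (21-28 g), pretested twice; heat lamp set for a 2-4 s baseline flick with a 6.5 s cut-off. Three doses, 10 mice/dose, given sc. Latency read at 10-60 min. % of maximum possible increase taken at peak effect. ED50 with 95% CL from a log-dose probit plot (Litchfield–Wilcoxon).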

Mu-type opioid receptor = Mu-type opioid receptor (Rattus norvegicus, UniProt P33535); experiment: Binding affinity at Opioid receptor mu 1 in rat brain membrane was determined by using curve-fitting ligands ([3H]DHM, [3H]DADL, [3H]DSLET, [3H]EKC); assay type: cell membranes
Method in brief: (§2)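 Rat brain membranes in Tris pH 7.7, preincubated 1 h at 37 °C to strip endogenous opioids. 12 mg tissue per tube with tritiated ligand plus competitor, 1 h at 25 °C, then filtered. Nonspecific binding defined with 1.0 μM unlabeled form of the tracer. Each curve run twice at two tracer concentrations. Affinities from simultaneous LIGAND curve-fitting.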

[3] = target: Kappa-type opioid receptor (Cavia porcellus, UniProt P41144); experiment: Binding affinity at Opioid receptor kappa 1 in guinea pig brain membrane determined by using [3H]U-69593 as radioligand; assay type: cell membranes
Method in brief: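 Guinea pig brain membranes prepared as for the rat assay (Tris pH 7.7, 1 h 37 °C preincubation). Displacement of [3H]U69,593 over 1 h at 25 °C, then filtered. Nonspecific binding with 1.0 μM unlabeled U69,593. Curves repeated twice at two tracer concentrations. Values by LIGAND analysis.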

[4] = target: Delta-type opioid receptor (Rattus norvegicus, UniProt P33533); experiment: Binding affinity at Opioid receptor delta 1 in rat brain membrane was determined by using curve -fitting LIGAND([3H]DHM, [3H]DADL, [3H]DSLET, [3H]EKC); assay type: cell membranes; method in brief: as §2
Mus musculus [5] = experiment: Antagonistic activity to show narcotic effect induced by subcutaneous administration of 21.08 umol/Kg of morphine in mouse tail-flick test; NA=No antagonism; assay type: functional, organism-based; method in brief: as §1

Mu-type opioid receptor, sequence (P33535 whole entry): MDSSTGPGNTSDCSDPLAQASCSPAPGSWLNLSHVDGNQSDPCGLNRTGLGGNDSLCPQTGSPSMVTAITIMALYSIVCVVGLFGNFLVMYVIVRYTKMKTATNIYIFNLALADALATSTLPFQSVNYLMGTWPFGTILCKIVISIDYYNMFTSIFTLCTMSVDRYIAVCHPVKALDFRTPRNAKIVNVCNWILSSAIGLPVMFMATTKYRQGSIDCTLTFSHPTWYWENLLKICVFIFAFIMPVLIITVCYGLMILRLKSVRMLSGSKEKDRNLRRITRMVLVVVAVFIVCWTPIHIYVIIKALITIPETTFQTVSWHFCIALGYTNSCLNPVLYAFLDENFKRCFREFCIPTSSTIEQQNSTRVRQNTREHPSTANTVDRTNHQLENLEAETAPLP
Delta-type opioid receptor, sequence (P33533 whole entry): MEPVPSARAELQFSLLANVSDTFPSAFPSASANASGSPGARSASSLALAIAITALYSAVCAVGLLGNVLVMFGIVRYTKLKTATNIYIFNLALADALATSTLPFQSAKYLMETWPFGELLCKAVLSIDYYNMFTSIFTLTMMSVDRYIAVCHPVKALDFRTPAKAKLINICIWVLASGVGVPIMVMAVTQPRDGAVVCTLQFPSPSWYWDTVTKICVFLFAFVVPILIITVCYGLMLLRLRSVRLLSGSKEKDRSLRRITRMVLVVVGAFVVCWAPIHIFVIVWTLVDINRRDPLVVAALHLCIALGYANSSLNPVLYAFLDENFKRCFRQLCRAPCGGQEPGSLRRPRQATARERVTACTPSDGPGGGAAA
Kappa-type opioid receptor, sequence (P41144 whole entry): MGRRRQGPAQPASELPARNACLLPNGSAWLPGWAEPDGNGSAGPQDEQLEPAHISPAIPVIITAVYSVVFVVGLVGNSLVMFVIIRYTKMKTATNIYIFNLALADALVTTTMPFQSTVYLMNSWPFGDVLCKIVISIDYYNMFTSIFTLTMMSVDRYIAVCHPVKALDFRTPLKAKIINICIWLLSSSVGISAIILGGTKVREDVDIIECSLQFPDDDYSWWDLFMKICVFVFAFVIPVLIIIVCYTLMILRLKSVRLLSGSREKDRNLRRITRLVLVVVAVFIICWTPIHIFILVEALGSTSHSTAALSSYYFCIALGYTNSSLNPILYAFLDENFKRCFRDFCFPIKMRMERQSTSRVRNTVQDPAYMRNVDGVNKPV

Compound	AD50 (Mus musculus [1])	ED50 (Mus musculus [2])	Kd (Mu-type opioid receptor)	Kd [3]	Kd [4]	AD50 (Mus musculus [5])
C=CCN1CCC[C@](C(=O)OCC)(c2cccc(O)c2)[C@@H]1C	112 µM/kg	> 118 µmol/kg	310 nM	830 nM	770 nM	–
CCOC(=O)[C@]1(c2cccc(O)c2)CCCN(CCc2ccccc2)[C@H]1C	>198 µM/kg	> 198 µmol/kg	380 nM	2600 nM	170 nM	–
CCOC(=O)[C@]1(c2cccc(O)c2)CCCN(C)C1	24 µM/kg	> 290 µmol/kg	36 nM	2200 nM	4000 nM	–
CCOC(=O)[C@]1(c2cccc(O)c2)CCCN(CC2CC2)[C@H]1C	75 µM/kg	> 452 µmol/kg	154 nM	830 nM	625 nM	–
C=CCN1CC[C@]23c4c5ccc(O)c4O[C@H]2[C@@H](O)C=C[C@H]3[C@H]1C5 [NALORPHINE]	2 µM/kg	828 µmol/kg	–	–	–	–
C=CCN1CCC[C@](C(=O)OCC)(c2cccc(O)c2)C1	>192 µM/kg	> 229 µmol/kg	26 nM	450 nM	715 nM	–
CCOC(=O)[C@]1(c2cccc(O)c2)CCCN(C)[C@H]1C	14 µM/kg	> 510 µmol/kg	178 nM	1900 nM	910 nM	–
CCOC(=O)C1(c2ccccc2)CCN(C)CC1 [MEPERIDINE]	–	25 µmol/kg	–	–	–	inactive
CCOC(=O)[C@]1(c2cccc(O)c2)CCCN(CC2CC2)C1	19 µM/kg	68 µmol/kg	8 nM	120 nM	260 nM	–
